An excerpt weighted towards active compounds, which were near 2.3% of everything screened.
Arrestin-AP2 inh: human beta-arrestin and AP2 interaction inhibition; FITC-arrestin peptide / GST-AP2 beads, flow cytometry; AP2 beta2 appendage carries R879A mutation; inhibition, % at 10 µM; hit rate 0.31% among 340,000; AID 504490;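 active means inhibition above a set limit, near 3 SD of compounds lacking own fluorescence, cut at about 54% in these data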;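 further: plate controls were DMSO wells for no effect and 5 µM unlabelled arrestin peptide for full effect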
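Measured by: flow cytometry, FL1 (488/535 nm); Material: AP2 appendage R879A on GSH beads; Evaluation: percent response; Timing: pre-incubation 12 min, peptide binding 1 h, room temperature; Also added: 50 nM FITC-arrestin peptide; Medium: PBS with 0.05% Tween 20 and 0.1% BSA.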
N-glyco inh: blocks N-linked glycosylation in D54 reporter cells; AID 588692; hit rate 0.23% among 360,000; D54 ERlucT glycosylation luciferase reporter, 24 h; percent of 100 nM tunicamycin response; reporter increase, % at 12.5 µM;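 active means mean luciferase reporter signal, scaled so untreated is 0 and the glycosylation-blocking control 100, at or above a set limit in every replicate; inconclusive means mean reaches the limit but not every replicate does; inactive means mean below the limit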;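 further: luciferase carries N-glycosylation sites so blocking glycosylation raises the light; 0% = median of neutral control wells and 100% = median of 100 nM tunicamycin wells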
PAX8 reporter: PAX8 transcriptional activity inhibition | RMG-I TPO-luciferase reporter, SteadyGlo, 24 h | inhibition, % at 12.6 µM | hit rate 1.2% among 360,000 | AID 652154;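 active means mean replicate inhibition at least 60% with every replicate also reaching 60%; inconclusive means only one of the two criteria is met; inactive means mean below 60% and not all replicates reaching 60%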;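 further: luciferase light reporting Pax8 driven TPO promoter activity; plate controls were median of neutral control wells for no effect and mitoxantrone controls for full effect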
PfHsp90 yeast 2: inhibits growth of yeast expressing Plasmodium falciparum Hsp90. S. cerevisiae expressing PfHsp90, BacTiter-Glo ATP, 48 h; yeast lacking PDR1 and PDR3 efflux regulators. inhibition, % at 9.4 µM. hit rate 0.32% among 310,000;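 active means every replicate shows inhibition above about 80%, whatever the replicate mean, limit read from the data; inconclusive means mean inhibition reaches the set limit but some replicate falls short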;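 further: 0% = DMSO neutral controls and 100% = 20 µM radicicol positive controls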
Rtt109 HAT inh: inhibitors of Candida albicans Rtt109/Vps75 histone acetyltransferase; Q5AAJ8; purified Rtt109/Vps75, ThioGlo CoA-SH fluorescence, 4 h; inhibition, % at 34.9 µM; hit rate 0.16% among 330,000;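 active means inhibition of at least 50% in every replicate; inconclusive means best replicate reaches 50% inhibition but some replicates fall short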
Target sequence (Q5AAJ8 whole entry, looked up): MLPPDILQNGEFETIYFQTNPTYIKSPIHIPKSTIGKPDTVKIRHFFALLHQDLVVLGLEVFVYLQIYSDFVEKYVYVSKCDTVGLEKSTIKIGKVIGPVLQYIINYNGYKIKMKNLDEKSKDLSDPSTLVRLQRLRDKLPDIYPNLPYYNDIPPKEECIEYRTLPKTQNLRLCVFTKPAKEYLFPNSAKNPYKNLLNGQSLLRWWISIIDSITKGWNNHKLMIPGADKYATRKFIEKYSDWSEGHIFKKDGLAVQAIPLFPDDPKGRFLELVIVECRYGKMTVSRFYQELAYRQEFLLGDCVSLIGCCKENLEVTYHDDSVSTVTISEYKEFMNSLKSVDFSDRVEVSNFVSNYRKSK
Env fusion inh: inhibitors of HIV Env-mediated cell fusion | HeLa-JRFL Env/CEM21 cell fusion, luciferase | inhibition, % at 12.3 µM | hit rate 1.1% among 360,000 | AID 651610;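 active means mean replicate inhibition score of at least 50 and every replicate individually at or above 50; inconclusive means only one of the two criteria met; inactive means mean below 50 and not all replicates reaching 50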;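 further: 0% = plate neutral controls and 100% = maraviroc near 300 nM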
Numbers without * were called inactive; ? = inconclusive; · = no result given; ! = repeats disagree; [ ] = remark or other dose.

SMILES | Arrestin-AP2 inh | N-glyco inh | PAX8 reporter | PfHsp90 yeast 2 | Rtt109 HAT inh | Env fusion inh
COCC(=O)Nc1ccc2c(c1)C(=O)N(C)C[C@@H](OC)[C@H](C)CN(C(C)=O)[C@@H](C)CO2 | · | · | · | · | · | -16.4[16.7 µM]
CN(C)CC(=O)Nc1ccc2c(c1)[C@@H]1C[C@@H](CC(=O)NCc3cccc(F)c3)O[C@H](CO)[C@@H]1O2 | · | · | -2.8 | · | · | 1.9[16.7 µM]
CCCCCCNC(=O)CNC(=S)N(Cc1cccs1)C1CCCCC1 | 18.6 | -2.4 | 2.3 | -14.0 | -3.6 | 58.8*
CC(C)CCC(O)(c1ccccc1)C(CN1CCOCC1)c1ccccc1 (stereo not drawn) | -21.8 | -7.4 | 13.4 | -24.8 | -0.3 | 34.8
Cc1ccc(S(=O)(=O)/C(=C/Cl)NC(=O)c2ccccc2)cc1 | 0.6 | -1.1 | 93.9* | -9.9 | 12.5 | 23.5
C[C@@H]1CN([C@@H](C)CO)C(=O)Cc2cc(NC(=O)Cc3cn(C)c4ccccc34)ccc2O[C@@H]1CN(C)C(=O)Nc1ccc(F)cc1 | · | · | · | · | · | -31.3[16.7 µM]
Cc1noc(C)c1S(=O)(=O)Nc1ccc2c(c1)C(=O)N([C@@H](C)CO)C[C@H](C)[C@@H](CN(C)C(=O)c1ccncc1)OCCCC[C@H](C)O2 | · | · | 13.5 | · | · | 8.7[16.7 µM]
COc1ccc(CC(=O)Nc2cccc(S(=O)(=O)N3CCCCCC3)c2)cc1OC | 3.7 | -3.3 | 19.7 | -7.6 | 3.0 | 68.0*
COc1ccc(NC(=O)Nc2cccc3c2O[C@H](CN(C)C(=O)Nc2ccccc2)[C@@H](C)CN([C@@H](C)CO)C3=O)cc1 | · | · | · | · | · | 2.6[16.7 µM]
CN1C(=O)/C(=C\C(=O)c2cccs2)c2ccccc21 | 0.6 | 15.7 | 89.1* | 1.3 | -0.9 | -8.0
Nc1nc(CN2CCN(Cc3ccccc3)CC2)nc(Nc2ccc3c(c2)OCCO3)n1 | 4.8 | 47.0* | -5.3 | 2.9 | 20.4 | -127.8
CN(C)CCNc1ccc(-c2nn(C)c(=O)c3ccccc23)cc1[N+](=O)[O-] | 1.1 | 3.1 | 0.2 | 8.0 | 20.3 | 25.0
Cc1nc2c(-c3ccc(Cl)cc3)c(C)[nH]n2c(=O)c1Cc1ccccc1 | -1.9 | -12.8 | 61.6* | -15.5 | · | 57.1*
CC(C)CCNC(=O)C(c1ccncc1)N(Cc1cccs1)C(=O)Cn1nnc(-c2ccc(F)cc2)n1 (stereo not drawn) | 8.8 | 2.2 | 79.7* | 6.4 | 16.2 | 33.4
NNC(=O)c1cc(-c2cccs2)nc2ccccc12 | -2.5 | 0.2 | 12.3 | 15.2 | -11.8 | 0.9
Cc1ccc(C)c(-c2cc(C(=O)Nc3sc(C)c(C)c3C(N)=O)c3ccccc3n2)c1 | -4.6 | -4.2 | · | -7.5 | 1.6 | 88.5*
COc1ccccc1-c1cc(C(F)(F)F)nc(S(=O)(=O)CCCC(=O)Nc2cc(C)on2)n1 | -8.2 | -16.7 | · | 10.9 | -17.8 | ·
C[C@H]1CN([C@@H](C)CO)S(=O)(=O)c2ccc(-c3cccnc3)cc2O[C@H]1CN(C)C(=O)c1cccc(F)c1 | · | · | · | · | · | 25.6[16.7 µM]
Cc1ccc(OCC(=O)NNC(=S)NC(=O)C2CC2)c(C)c1 | -6.9 | -0.8 | 19.9 | 104.4* | -6.4 | 45.5
N#Cc1cccc(-c2ccc3c(c2)[C@H]2[C@H](CCN2C(=O)C2CCCCC2)[C@H](CO)N3)c1 | · | · | 65.8* | · | · | ·
CSc1ccccc1OCc1cc(C(=O)N2CCN(C)C(c3ccccc3)C2)no1 (stereo not drawn) | -6.3 | 1.6 | -47.7 | 135.3* | -1.7 | 7.6
O=C(C[C@H]1CC[C@H]2[C@@H](COC[C@@H](O)CN2S(=O)(=O)c2cccc(F)c2)O1)Nc1ccc(-c2ccccc2)cc1 | · | · | -22.9 | · | · | ·
COc1ccc(CNC(=O)c2cc(S(=O)(=O)N3CCCCC3)ccc2N2CCOCC2)cc1OC | 2.8 | 0.3 | 2.6 | 36.7 | 0.7 | -5.2
CC(C)CC#Cc1cnc2c(c1)C(=O)N([C@H](C)CO)C[C@H](C)[C@H](CN(C)Cc1cccc(F)c1)O2 | · | · | · | · | · | 3.9[16.7 µM]
CCCNC(=O)C[C@@H]1CC[C@@H]2[C@H](COC[C@H](O)CN2Cc2ccncc2)O1 | · | · | -9.7 | · | · | ·
SMILES | Arrestin-AP2 inh | N-glyco inh | PAX8 reporter | PfHsp90 yeast 2 | Rtt109 HAT inh | Env fusion inh
CC1(Cc2ccc(C(F)(F)F)o2)C(=O)Nc2cc(-c3ccc(F)cc3F)ccc21 (stereo not drawn) | · | -4.8 | 12.8 | · | · | 61.8*
C[C@@H]1CN([C@@H](C)CO)S(=O)(=O)c2ccc(/C=C/c3ccccc3)cc2O[C@@H]1CN(C)C(=O)c1ccc2c(c1)OCO2 | · | · | · | · | · | 11.4[16.7 µM]
CC(C)NC(=O)N(C)C[C@@H]1OCCCC[C@H](C)Oc2ccc(NS(=O)(=O)c3ccccc3)cc2C(=O)N([C@H](C)CO)C[C@@H]1C | · | · | -7.7 | · | · | -49.8[16.7 µM]
Cc1ccc(NC(=O)c2ccc(OC(F)(F)F)cc2)cc1S(=O)(=O)N(C)C | 24.4 | -5.6 | 12.8 | -2.6 | 5.6 | 62.0*
Cc1noc(C)c1NC(=O)N(C)C[C@H]1OCCCC[C@@H](C)Oc2ccc(NC(=O)c3ccncc3)cc2C(=O)N([C@H](C)CO)C[C@@H]1C | · | · | -8.6 | · | · | -1.8[16.7 µM]
O=C(N[C@@H]1CC[C@@H](CCNS(=O)(=O)c2ccc(Cl)cc2)O[C@@H]1CO)c1ccccn1 | · | · | -15.6 | · | · | -4.6[16.7 µM]
O=C(Nc1cccnc1)c1ccc([N+](=O)[O-])s1 | 18.9 | 0.1 | 67.4* | -1.3 | 0.2 | 7.1
O=C(C[C@@H]1C=C[C@H](NC(=O)c2ccccc2)[C@H](CO)O1)NCc1ccc(Oc2ccccc2)cc1 | · | · | 25.6 | · | · | 60.6*[16.7 µM]
CC1(C)CC2CC(C)(CN2S(=O)(=O)c2cccc(C(=O)OCC(=O)NC(N)=O)c2)C1 (stereo not drawn) | -14.1 | -3.2 | -14.0 | -11.4 | -0.4 | 91.3*
C[C@@H]1CN([C@H](C)CO)C(=O)Cc2cc(NC(=O)Cc3ccccc3)ccc2O[C@H]1CN(C)S(=O)(=O)c1ccccc1 | · | · | -1.9 | · | · | 21.0[16.7 µM]
CCCC(=O)Nc1ccc2c(c1)OC[C@H](C)N(CCC)C[C@@H](C)[C@H](OC)CN(C)C2=O | · | · | -7.1 | · | · | -3.4[16.7 µM]
COc1cc2cnc(-c3ccccc3)c(C(=O)c3ccc(F)cc3)c2cc1OC | 32.0 | -3.2 | 16.8 | 84.6* | 7.8 | -12.2
COc1ccc(-c2coc3c(C(=O)NCc4ccc(C(F)(F)F)cc4)cccc23)c(C)c1 | · | -4.3 | 1.2 | · | · | 66.5*
O=C(C[C@@H]1C=C[C@@H](NC(=O)C2CCC2)[C@H](CO)O1)NCCCN1CCOCC1 | · | · | -11.9 | · | · | 3.0[16.7 µM]
CC1(C(=O)NCc2ccco2)Cc2c(-c3cccc(C(N)=O)c3)ccnc2O1 (stereo not drawn) | · | 37.6* | · | · | · | 12.8
CC[n+]1c(/C=C2\Sc3ccccc3N2C)ccc2cccc(C)c21 | -36.2 | -14.5 | 61.3* | -34.5 | 20.9 | 76.5*
CCCNC(=O)C[C@@H]1C[C@@H]2c3cc(NC(=O)Cc4ccncc4)ccc3O[C@@H]2[C@@H](CO)O1 | · | · | 3.8 | · | · | 93.3*[16.7 µM]

Assay outcomes (PubChem BioAssay)
